Assay results from ChEMBL document CHEMBL1208661, “Synthesis, characterization, in vitro and molecular docking studies of new 2,5-dichloro thienyl substituted thiazole derivatives for antimicrobial properties” (2010).
In brackets after ≈: the same amount, converted by molar mass. Activity calls are given as the source filed them. The calls are words filed in the database; no cut-off is given here.

Tests used:
Talaromyces marneffei [1] = assay: Antifungal activity against recultured Penicillium marneffei after 3 to 4 days by serial plate dilution method; assay type: functional
Outline: (§1)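 Sabouraud agar was used (peptone, D-glucose and agar in water, pH 5.7). Plates were lawned with a saline spore suspension and dried at 37 °C for 1 h. Wells were punched in the agar and filled with compound in DMSO, with a DMSO solvent control. Plates were run in triplicate at 37 °C for 3–4 days.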

Pseudomonas aeruginosa = assay: Antibacterial activity against Pseudomonas aeruginosa after 24 hrs by disc diffusion method; assay type: functional
Outline: (§2)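 Paper discs (6.25 mm, Whatman No. 1) were dry-heat sterilized at 140 °C for 1 h. Test compounds were made up at different concentrations in dimethylformamide and loaded onto batches of 100 discs, using 1 ml holding 100 times the per-disc amount. Discs were placed in triplicate on nutrient agar seeded with fresh bacteria.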

Staphylococcus aureus = assay: Antibacterial activity against Staphylococcus aureus Smith after 24 hrs by disc diffusion method; assay type: functional; outline: as §2
Aspergillus fumigatus [2] = assay: Antifungal activity against Aspergillus fumigatus NCIM 902 at 10 ug/ml after 3 to 4 days by serial plate dilution method; assay type: functional, organism-based; outline: as §1
Aspergillus flavus [3] = assay: Antifungal activity against Aspergillus flavus NCIM 524 after 3 to 4 days by serial plate dilution method; assay type: functional; outline: as §1
[4] = tested on: Trichophyton mentagrophytes; assay: Antifungal activity against recultured Trichophyton mentagrophytes after 3 to 4 days by serial plate dilution method; assay type: functional; outline: as §1
Escherichia coli = assay: Antibacterial activity against Escherichia coli after 24 hrs by disc diffusion method; assay type: functional; outline: as §2
Klebsiella pneumoniae = assay: Antibacterial activity against Klebsiella pneumoniae after 24 hrs by disc diffusion method; assay type: functional; outline: as §2
Aspergillus fumigatus [5] = assay: Antifungal activity against Aspergillus fumigatus NCIM 902 after 3 to 4 days by serial plate dilution method; assay type: functional; outline: as §1
Aspergillus flavus [6] = assay: Antifungal activity against Aspergillus flavus NCIM 524 at 10 ug/ml after 3 to 4 days by serial plate dilution method; assay type: functional, organism-based; outline: as §1
[7] = tested on: Trichophyton mentagrophytes; assay: Antifungal activity against recultured Trichophyton mentagrophytes at 10 ug/ml after 3 to 4 days by serial plate dilution method; assay type: functional, organism-based; outline: as §1
Talaromyces marneffei [8] = assay: Antifungal activity against recultured Penicillium marneffei at 10 ug/ml after 3 to 4 days by serial plate dilution method; assay type: functional, organism-based; outline: as §1

| MIC (Talaromyces marneffei [1]) | MIC (Pseudomonas aeruginosa) | MIC (Staphylococcus aureus) | MIC (Aspergillus fumigatus [2]) | MIC (Aspergillus flavus [3]) | MIC [4] | MIC (Escherichia coli) | MIC (Klebsiella pneumoniae) | MIC (Aspergillus fumigatus [5]) | MIC (Aspergillus flavus [6]) | MIC [7] | MIC (Talaromyces marneffei [8]) | Compound |
| --- | --- | --- | --- | --- | --- | --- | --- | --- | --- | --- | --- | --- |
| < 6.25 µg/mL | – | – | – | < 6.25 µg/mL | < 6.25 µg/mL | – | – | < 6.25 µg/mL | – | – | – | C[C@@H]1[C@H](O)[C@@H](C)/C=C/C=C/C=C/C=C/C=C/C=C/C=C/[C@H](O[C@@H]2O[C@H](C)[C@@H](O)[C@H](N)[C@@H]2O)C[C@@H]2O[C@](O)(C[C@@H](O)C[C@@H](O)[C@H](O)CC[C@@H](O)C[C@@H](O)CC(=O)O[C@H]1C)C[C@H](O)[C@H]2C(=O)O [AMPHOTERICIN B] |
| – | 100 µg/mL (≈ 319 µM) | 100 µg/mL (≈ 319 µM) | inactive | – | – | inactive | inactive | – | inactive | inactive | inactive | Clc1cc(-c2csc(-c3cccnc3)n2)c(Cl)s1 |
| 12.5 µg/mL (≈ 49.8 µM) | 12.5 µg/mL (≈ 49.8 µM) | 6.25 µg/mL (≈ 24.9 µM) | – | 6.25 µg/mL (≈ 24.9 µM) | 12.5 µg/mL (≈ 49.8 µM) | 6.25 µg/mL (≈ 24.9 µM) | 12.5 µg/mL (≈ 49.8 µM) | 6.25 µg/mL (≈ 24.9 µM) | – | – | – | Nc1nc(-c2cc(Cl)sc2Cl)cs1 |
| – | < 6.25 µg/mL | < 6.25 µg/mL | – | – | – | < 6.25 µg/mL | < 6.25 µg/mL | – | – | – | – | CC1(C)S[C@@H]2[C@H](NC(=O)[C@H](N)c3ccccc3)C(=O)N2[C@H]1C(=O)O [AMPICILLIN] |

The remaining lines, values behind:

| Compound | MIC (Talaromyces marneffei [1]) | MIC (Pseudomonas aeruginosa) | MIC (Staphylococcus aureus) | MIC (Aspergillus fumigatus [2]) | MIC (Aspergillus flavus [3]) | MIC [4] | MIC (Escherichia coli) | MIC (Klebsiella pneumoniae) | MIC (Aspergillus fumigatus [5]) | MIC (Aspergillus flavus [6]) | MIC [7] | MIC (Talaromyces marneffei [8]) |
| --- | --- | --- | --- | --- | --- | --- | --- | --- | --- | --- | --- | --- |
| COc1ccccc1-c1nc(-c2cc(Cl)sc2Cl)cs1 | 12.5 µg/mL (≈ 36.5 µM) | 12.5 µg/mL (≈ 36.5 µM) | 6.25 µg/mL (≈ 18.3 µM) | inactive | 100 µg/mL (≈ 292 µM) | 12.5 µg/mL (≈ 36.5 µM) | 6.25 µg/mL (≈ 18.3 µM) | 100 µg/mL (≈ 292 µM) | – | – | – | – |
| Fc1ccccc1-c1nc(-c2cc(Cl)sc2Cl)cs1 | – | inactive | 100 µg/mL (≈ 303 µM) | inactive | – | – | inactive | inactive | – | inactive | inactive | inactive |
| Clc1cc(-c2csc(-c3cccc4cccnc34)n2)c(Cl)s1 | 6.25 µg/mL (≈ 17.2 µM) | 12.5 µg/mL (≈ 34.4 µM) | 6.25 µg/mL (≈ 17.2 µM) | – | 6.25 µg/mL (≈ 17.2 µM) | 6.25 µg/mL (≈ 17.2 µM) | 12.5 µg/mL (≈ 34.4 µM) | 6.25 µg/mL (≈ 17.2 µM) | 12.5 µg/mL (≈ 34.4 µM) | – | – | – |
